# Results pooled from the literature.
# Lines come from different studies, so protocols differ.
# Read-out: binding
# PIKFYVE: 1-phosphatidylinositol 3-phosphate 5-kinase (PIKFYVE, Homo sapiens, UniProt Q9Y2I7)
# mnmE: mnmE (Escherichia coli, UniProt P25522)
# PIK3CB: Phosphatidylinositol 4,5-bisphosphate 3-kinase catalytic subunit beta isoform (PIK3CB, Homo sapiens, UniProt P42338)
# NAD-dependent histone deacetylase SIR2: NAD-dependent histone deacetylase SIR2 (Saccharomyces cerevisiae S288c, UniProt P06700)
# UCK2: Uridine-cytidine kinase 2 (UCK2, Homo sapiens, UniProt Q9BZX2)
Structure (SMILES),target,assay,conditions,Kd
CCCOc1ccc2[nH]c(C)c(/C=C/C(=O)c3ccncc3)c2c1,PIKFYVE,competition with immobilised ligand,,0.0065 µM
Nc1nc2c(c(=O)[nH]1)N1CN(c3ccc(C(=O)N[C@@H](CCC(=O)O)C(=O)O)cc3)C[C@H]1CN2,mnmE,ITC,,~1 µM
C=CC(=O)N1CCC(C(=O)N(C)CC(=O)N2CCN(c3nc(-c4cnc(N)nc4C(F)F)nc(N4CCOCC4)n3)CC2)CC1,PIK3CB,,,0.0036 µM
Nc1nc(=O)c2c([nH]1)NC[C@H](CNc1ccc(C(=O)N[C@@H](CCC(=O)O)C(=O)O)cc1)N2C=O,mnmE,ITC,pH 7.5,0.26 µM
NC(=O)c1ccc[n+]([C@@H]2O[C@H](COP(=O)([O-])OP(=O)(O)OC[C@H]3O[C@@H](n4cnc5c(N)ncnc54)[C@H](O)[C@@H]3O)[C@@H](O)[C@H]2O)c1,NAD-dependent histone deacetylase SIR2,SPR,,0.575 µM
COC(=O)[C@@H](N)CCCCN,"LRP1 (Homo sapiens, UniProt Q07954)",fluorescence,pH 7.4,370 µM
Nc1ccn([C@@H]2O[C@H](CO)[C@@H](O)[C@H]2O)c(=O)n1,UCK2,fluorescence,,0.0037 µM
O=C(O)c1cccc(Nc2cc(N3CCCCCC3)c3noc4c3c2C(=O)c2ccccc2-4)c1,"Urokinase plasminogen activator surface receptor (Homo sapiens, UniProt Q03405)",,,0.19 µM
CCOc1ccc2[nH]c(C)c(/C=C/C(=O)c3ccncc3)c2c1,PIKFYVE,competition with immobilised ligand,,0.023 µM
Nc1ncnc2c1ncn2[C@@H]1O[C@H](COP(=O)(O)OP(=O)(O)OC[C@H]2OC(O)[C@H](O)[C@@H]2O)[C@@H](O)[C@H]1O (stereo partly shown),NAD-dependent histone deacetylase SIR2,SPR,,2.95 µM
CO[C@H]1O[C@H](CO)[C@@H](O)[C@H](O)[C@@H]1O,"ZG16 (Homo sapiens, UniProt O60844)",NMR,,15000 µM
[N-]=[N+]=N[C@@H]1[C@H](O)[C@@H](CO)O[C@H]1n1ccc(=O)[nH]c1=O,UCK2,fluorescence,,0.0134 µM
Cc1ncsc1-c1ccc([C@H](C)NC(=O)[C@@H]2C[C@@H](O)CN2C(=O)[C@@H](NC(=O)CCCCCC(=O)N2CCC3(CC2)CCN(c2cncc(Nc4ncc(Cl)c(-c5cccc(-c6ccccc6)c5)n4)c2)C3=O)C(C)(C)C)cc1,"Phosphatidylinositol 5-phosphate 4-kinase type-2 beta (PIP4K2B, Homo sapiens, UniProt P78356)",,,> 10 µM
CCC(=O)N1CCC(C(=O)N(C)CC(=O)N2CCN(c3nc(-c4cnc(N)nc4C(F)F)nc(N4CCOCC4)n3)CC2)CC1,PIK3CB,,,0.0077 µM
COc1ccc2[nH]c(C(=O)O)c(/C=C/C(=O)c3ccncc3)c2c1,PIKFYVE,competition with immobilised ligand,,0.046 µM
Cc1cc2nc3c(=O)[nH]c(=O)nc-3n(C[C@H](O)[C@H](O)[C@H](O)COP(=O)(O)OP(=O)(O)OC[C@H]3O[C@@H](n4cnc5c(N)ncnc54)[C@H](O)[C@@H]3O)c2cc1C,"Ubiquitin-associated protein 2 (Homo sapiens, UniProt Q5T6F2)",,lysate,0.045 µM
